Among the data in ChEMBL document CHEMBL5038594, “Structural Fine-Tuning of Desmuramylpeptide NOD2 Agonists Defines Their In Vivo Adjuvant Activity” (J Med Chem, 2021) are Activity values, retold here.

Active and inactive are the calls of the source. The calls are words filed in the database; no cut-off is given here.

Data set [1] can be described thus: Cytotoxicity against HEK-Blue hNOD2 cells assessed as reduction in metabolic activity at 20 uM incubated for 18 hrs by MTS assay. The note with it: human, hek-blue hnod2, 18 h. It is filed as toxicity, cell-based. The essentials:
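HEK-Blue NOD2 cells, 40 000 per well, exposed to 20 μM compound or 0.1% DMSO for 18 h at 37 °C, 5% CO2. Metabolic activity measured by MTS (CellTiter 96 AQueous One) reagent. Duplicates, two independent biological replicates.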
For orientation: Formazan colour is commonly taken as a measure of viable cells.

Data set [2] deals with T1, Nucleotide-binding oligomerization domain-containing protein 1 (Homo sapiens) (UniProt Q9Y239).
T1 sequence (whole entry): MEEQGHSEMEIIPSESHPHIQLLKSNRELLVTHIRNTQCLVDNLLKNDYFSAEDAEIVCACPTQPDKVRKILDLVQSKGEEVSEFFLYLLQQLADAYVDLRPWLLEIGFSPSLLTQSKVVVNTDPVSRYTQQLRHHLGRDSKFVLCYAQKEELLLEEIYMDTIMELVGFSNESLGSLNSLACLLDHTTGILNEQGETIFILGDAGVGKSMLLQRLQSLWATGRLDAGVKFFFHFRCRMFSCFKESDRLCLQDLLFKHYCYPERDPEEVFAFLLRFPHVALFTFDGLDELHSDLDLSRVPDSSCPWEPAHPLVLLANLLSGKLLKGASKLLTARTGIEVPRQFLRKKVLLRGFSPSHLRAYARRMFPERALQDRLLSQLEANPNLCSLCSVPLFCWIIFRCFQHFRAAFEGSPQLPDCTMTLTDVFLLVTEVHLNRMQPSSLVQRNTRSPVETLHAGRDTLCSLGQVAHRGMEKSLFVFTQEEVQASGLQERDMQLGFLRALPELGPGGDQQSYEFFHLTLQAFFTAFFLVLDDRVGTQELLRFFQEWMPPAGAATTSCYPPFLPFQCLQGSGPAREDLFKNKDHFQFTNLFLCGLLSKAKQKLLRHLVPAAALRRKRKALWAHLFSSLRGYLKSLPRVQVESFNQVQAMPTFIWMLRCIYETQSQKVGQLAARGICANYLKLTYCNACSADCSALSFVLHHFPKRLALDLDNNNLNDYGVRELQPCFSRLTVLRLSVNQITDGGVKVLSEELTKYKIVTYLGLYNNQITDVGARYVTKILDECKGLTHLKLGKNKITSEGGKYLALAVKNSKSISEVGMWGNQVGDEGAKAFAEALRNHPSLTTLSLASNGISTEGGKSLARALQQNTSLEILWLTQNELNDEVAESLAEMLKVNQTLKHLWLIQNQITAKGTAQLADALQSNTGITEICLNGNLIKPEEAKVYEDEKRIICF
Briefly: Agonist activity at NOD1 in HEK-Blue hNOD2 cells assessed as increase in NFkappaB transactivation-mediated SEAP activity measured after 18 hrs by spectrophotometric method. In kind it is cell-based. The note with it: HEK-Blue hNOD1, in the assay text read “HEK-Blue hNOD1 cells” for “HEK-Blue hNOD2 cells”. Summed up: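 Counter-screen in HEK-Blue NOD1 cells (HEK293 stably expressing human NOD1 plus an NF-κB-inducible SEAP reporter), seeded at 2.5 × 10^5 cells/mL in HEK-Blue detection medium. Compounds at 2 μM versus 0.1% DMSO vehicle, 18 h at 37 °C, 5% CO2. SEAP read as absorbance at 630 nm. Duplicates, at least two independent experiments.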

Turning to `CCOC(=O)CC[C@@H](NC(=O)[C@@H](NC(=O)CNC(=O)/C=C/c1ccc(N)cc1)C(C)C)C(=O)OCC`, the Activity result in data set [1] is “Non-Toxic”. Moreover, the result in data set [2] was inactive.
In the case of `CCCCCCCCCCCC(=O)Oc1ccc(/C=C/C(=O)NCC(=O)N[C@H](C(=O)N[C@H](CCC(=O)OC2CCCC2)C(=O)OC2CCCC2)C(C)C)cc1OC`, the Activity entry in data set [1] is on record as “Non-Toxic”. For the same compound, in data set [2], the result was inactive.
`CCCCCCCCCCCCCCCCCCOC(=O)CC[C@@H](NC(=O)[C@@H](NC(=O)CNC(=O)/C=C/c1ccc(O)c(OC)c1)C(C)C)C(=O)OCCCCCCCCCCCCCCCCCC`: the Activity entry in data set [1] was “Non-Toxic”. Further, the outcome in data set [2] was inactive.
Consider `CCOC(=O)CC[C@@H](NC(=O)[C@@H](NC(=O)CNC(=O)C1CC1c1ccc(O)c(OC)c1)C(C)C)C(=O)OCC` (some centres undefined), for which the Activity entry in data set [1] is on record as “Non-Toxic”. Moreover, in data set [2], the outcome was inactive.
`CCOC(=O)CC[C@@H](NC(=O)[C@@H](NC(=O)CNC(=O)CCc1ccc(O)c(OC)c1)C(C)C)C(=O)OCC`: the Activity entry in data set [1] is given as “Non-Toxic”. For the same compound, in data set [2], the result was inactive.
For `COc1cc(/C=C/C(=O)NCC(=O)N[C@H](C(=O)N[C@H](CCC(=O)OC(C)(C)C)C(=O)N(C)OC)C(C)C)ccc1O`, the Activity result in data set [1] is recorded as “Non-Toxic”. In data set [2], the result was inactive.
With `CCCCCCCCCCCCCCCCCC(=O)Oc1ccc(/C=C/C(=O)NCC(=O)N[C@@H](COCc2ccccc2)C(=O)N[C@H](CCC(=O)OCC)C(=O)OCC)cc1OC`, in data set [1], the Activity result was “Non-Toxic”. For the same compound, in data set [2], the result was inactive.
On to `CCOC(=O)CC[C@@H](NC(=O)[C@@H](NC(=O)CNC(=O)[C@@H]1C[C@H]1c1ccc(F)c(F)c1)C(C)C)C(=O)OCC`, for which the Activity result in data set [1] was “Non-Toxic”. Moreover, the result in data set [2] was inactive.
In the case of `CCOC(=O)CC[C@@H](NC(=O)[C@H](CO)NC(=O)CNC(=O)/C=C/c1ccc(O)c(OC)c1)C(=O)OCC`, the Activity entry in data set [1] is listed as “Non-Toxic”. Moreover, the outcome in data set [2] was inactive.
Consider `CCCCNC(=O)CC[C@@H](NC(=O)[C@@H](NC(=O)CNC(=O)/C=C/c1ccc(O)c(OC)c1)C(C)C)C(=O)NCCCC`, for which the Activity result in data set [1] was “Non-Toxic”. Further, in data set [2], the result was inactive.
In the case of `COc1cc(/C=C/C(=O)NCC(=O)N[C@H](C(=O)N[C@H](CCC(=O)OC(C)(C)C)C(=O)OC(C)(C)C)C(C)C)ccc1O`, the Activity entry in data set [1] is on record as “Non-Toxic”. For the same compound, the outcome in data set [2] was inactive.
Take `CCCCCCCCCCCCCCCCCC(=O)Oc1ccc(/C=C/C(=O)NCC(=O)N[C@H](C(=O)N[C@H](CCC(=O)OC2CCCC2)C(=O)OC2CCCC2)C(C)C)cc1OC`: the Activity entry in data set [1] is reported as “Non-Toxic”. Moreover, in data set [2], the result was inactive.
In the case of `CCOC(=O)CC[C@@H](NC(=O)[C@@H](NC(=O)CNC(=O)C1CC1c1ccc(OC)c(OC)c1)C(C)C)C(=O)OCC` (some centres undefined), in data set [1], the Activity entry is listed as “Non-Toxic”. For the same compound, in data set [2], the outcome was inactive.
Regarding `CCCCNC(=O)CC[C@@H](NC(=O)[C@@H](NC(=O)CNC(=O)/C=C/c1ccc(O)c(OC)c1)C(C)C)C(=O)OC(C)(C)C`, the Activity result in data set [1] was “Non-Toxic”. Further, the outcome in data set [2] was inactive.
For the compound `CCOC(=O)CC[C@@H](NC(=O)[C@@H](NC(=O)CNC(=O)CCCc1ccc(O)c(OC)c1)C(C)C)C(=O)OCC`, in data set [1], the Activity result is reported as “Non-Toxic”. Further, in data set [2], the outcome was inactive.
Turning to `COc1cc(/C=C/C(=O)NCC(=O)N[C@H](C(=O)N[C@H](CCC(=O)N2CCCC2)C(=O)OC(C)(C)C)C(C)C)ccc1O`, the Activity entry in data set [1] is reported as “Non-Toxic”. For the same compound, the outcome in data set [2] was inactive.
On the same counts, the results for `COc1cc(/C=C/C(=O)NCC(=O)N[C@H](C(=O)N[C@H](CCC(=O)OC2CCCC2)C(=O)OC2CCCC2)C(C)C)ccc1OC(C)=O` are “Non-Toxic” and “inactive”.
`CCNC(=O)CC[C@@H](NC(=O)[C@@H](NC(=O)CNC(=O)/C=C/c1ccc(O)c(OC)c1)C(C)C)C(=O)NCC`: the Activity entry in data set [1] is on record as “Non-Toxic”. For the same compound, the result in data set [2] was inactive.
As to `CCOC(=O)CC[C@@H](NC(=O)[C@@H](NC(=O)CNC(=O)/C=C/c1ccc(O)c(O)c1)C(C)C)C(=O)OCC`, the Activity result in data set [1] is “Non-Toxic”. Further, the result in data set [2] was inactive.
In the case of `CCOC(=O)CC[C@@H](NC(=O)[C@@H](NC(=O)CNC(=O)/C=C/c1ccc([N+](=O)[O-])cc1)C(C)C)C(=O)OCC`, the Activity entry in data set [1] is given as “Non-Toxic”. Besides, the outcome in data set [2] was inactive.
As for `CCCCCCCCCCCCCCCCCC(=O)NCCCC[C@H](NC(=O)CC[C@@H](NC(=O)[C@@H](NC(=O)CNC(=O)/C=C/c1ccc(O)c(OC)c1)C(C)C)C(=O)OCC)C(=O)OC`, the Activity entry in data set [1] was “Non-Toxic”. In addition, the outcome in data set [2] was inactive.
As for `CCOC(=O)CC[C@@H](NC(=O)[C@@H](NC(=O)CNC(=O)/C=C/c1ccc(OC)c(OC)c1)C(C)C)C(=O)OCC`, in data set [1], the Activity result was “Non-Toxic”. Besides, in data set [2], the result was inactive.
For `CCOC(=O)CC[C@@H](NC(=O)[C@@H](NC(=O)CNC(=O)C1CC1c1ccc(F)c(F)c1)C(C)C)C(=O)OCC` (some centres undefined), the Activity entry in data set [1] is recorded as “Non-Toxic”. Further, in data set [2], the outcome was inactive.
On to `COc1cc(/C=C/C(=O)NCC(=O)N[C@H](C(=O)N[C@H](CCC(=O)OC(C)(C)C)C(=O)N2CCCC2)C(C)C)ccc1O`, for which, in data set [1], the Activity entry was “Non-Toxic”. For the same compound, the result in data set [2] was inactive.
For `CCOC(=O)CC[C@@H](NC(=O)[C@@H](NC(=O)CNC(=O)/C=C/c1ccc(C(C)C)cc1)C(C)C)C(=O)OCC`, the Activity entry in data set [1] was “Non-Toxic”. For the same compound, in data set [2], the result was inactive.
For `CCOC(=O)CC[C@@H](NC(=O)[C@@H](NC(=O)CNC(=O)/C=C/c1ccc(O)c(OC)c1)[C@@H](C)O)C(=O)OCC`, the Activity entry in data set [1] is “Non-Toxic”. In data set [2], the result was inactive.
Consider `CCOC(=O)[C@@H](CCC(=O)N[C@@H](CCCCN)C(=O)OC)NC(=O)[C@@H](NC(=O)CNC(=O)/C=C/c1ccc(O)c(OC)c1)C(C)C`, for which the Activity result in data set [1] is “Non-Toxic”. Moreover, the outcome in data set [2] was inactive.
As to `CCCCCCCCCCCCCCCCCC(=O)Oc1ccc(/C=C/C(=O)NCC(=O)N[C@@H](CO)C(=O)N[C@H](CCC(=O)OCC)C(=O)OCC)cc1OC`, in data set [1], the Activity entry was “Non-Toxic”. Further, the result in data set [2] was inactive.
On the same counts, the results for `CCOC(=O)CC[C@@H](NC(=O)[C@H](COCc1ccccc1)NC(=O)CNC(=O)/C=C/c1ccc(O)c(OC)c1)C(=O)OCC` are “Non-Toxic” and “inactive”.
Consider `COc1cc(/C=C/C(=O)NCC(=O)N[C@H](C(=O)N[C@H](CCC(=O)N(C)OC)C(=O)OC(C)(C)C)C(C)C)ccc1O`, for which the Activity result in data set [1] was “Non-Toxic”. Besides, in data set [2], the result was inactive.
Taken in the same sequence, the figures for `CONC(=O)CC[C@@H](NC(=O)[C@@H](NC(=O)CNC(=O)/C=C/c1ccc(O)c(OC)c1)C(C)C)C(=O)OC(C)(C)C` were “Non-Toxic” and “inactive”.
Take `CCOC(=O)CC[C@@H](NC(=O)[C@@H](NC(=O)CNC(=O)[C@H]1C[C@@H]1c1ccc(F)c(F)c1)C(C)C)C(=O)OCC`: the Activity result in data set [1] is listed as “Non-Toxic”. In data set [2], the outcome was inactive.
